Where two headings read alike, the source gives them in different places.
Legend:
[1] = format: in vivo, healthy Chinese adult volunteers; details: for subjects whose concentration-time curves displayed multiple peaks: fasting state
In short: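 Two open-label BE studies in healthy Chinese adults, each giving one reference tablet dose (20 mg or 80 mg) with 240 mL water. Subjects either fasted ≥10 h pre-dose or ate a high-fat, high-calorie meal (800–1000 kcal) within 30 min of dosing. Blood was drawn from 30 min pre-dose to 48 h post-dose. Plasma was separated at 3000 rpm, stored at −70 °C, and assayed by LC-MS/MS. Cmax, tmax and AUCs came from non-compartmental analysis.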

[2] = Population pharmacokinetic analysis; format: in vivo, healthy Chinese adult volunteers
In short: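 Pooled plasma data from 128 subjects were fitted by SAEM with a two-compartment model: first-order elimination, two deposit absorption compartments, lag times. Parameters were log-normal with exponential IIV, and proportional, additive and combined residual errors were tested. Stepwise covariate search used p<0.05 forward and p<0.01 backward. Sex, age, WT and BMI were tested on CL/F and volume. Food (0 fasted, 1 fed) was tested on absorption parameters. Evaluation used AIC, OFV, GOF, VPC (1000 simulations) and NPDE.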

[3] = set-up: species or system healthy Caucasian subjects; details: Caucasian
In short: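 Monte Carlo simulation from the final Chinese-population model, with CL/F raised and relative bioavailability lowered per earlier published race covariate estimates. The 24 simulated Caucasian subjects had demographics matching a reported food-effect study.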

[4] = Reported food effect study in Caucasian population; format: in vivo, healthy Caucasian subjects; details: average of the 40 mg and 120 mg group, observed data of ref 22
[5] = fractional difference of race, relative to Chinese model; cited from earlier work
[6] = humans, cited from earlier work
[7] = cited from earlier work
[8] = cited from earlier work; remark: listed apart in the source
[9] = cited from earlier work; remark: listed apart in the source
[10] = fasted, average of the 40 mg and 120 mg group

Cc1nc(-c2ccc(OCC(C)C)c(C#N)c2)sc1C(=O)O [febuxostat, 2-[3-cyano-4-(2-methylpropoxy)phenyl]-4-methylthiazole-5-carboxylic acid]
Cmax (mean ± SD) ([1]; 20 mg single oral dose, fasting (n=36), plasma): 1091 ± 301.0 ng/mL | subjects whose concentration-time curves displayed multiple peaks ([1]; 20 mg, may be overestimated): approximately 75.0% | Tmax (median, range) ([1]; 80 mg single oral dose, fed (n=30), plasma): 1.75 (0.75, 4.00) h | subjects whose concentration-time curves displayed multiple peaks ([1]; 80 mg, may be overestimated): ~80.6% | curves showing multiple peaks ([1]; fed study, may be overestimated): about 40% | Tmax ([1]; human, plasma, po, 20 mg): 1.25 h | estimated CL/F for healthy Chinese subjects ([2]; PopPK final model): 6.14 L/h | CL/F, final model estimate (RSE%) ([2]; apparent clearance): 6.14 (2.26) L∙h^−1 | Vc/F, final model estimate (RSE%) ([2]; apparent distribution volume of central compartment): 10.38 (2.07) L | Vp/F, final model estimate (RSE%) ([2]; apparent distribution volume of peripheral compartment): 10.22 (3.21) L | WT_Vc/F, final model estimate (RSE%) ([2]; covariate coefficient of body weight on Vc/F): 0.58 (27.9) | WT_Vp/F, final model estimate (RSE%) ([2]; covariate coefficient of body weight on Vp/F): 1.15 (22.5) | Food_Tlag1, final model estimate (RSE%) ([2]; covariate coefficient of fed state on Tlag1): 0.73 (18.2) | Food_ka1, final model estimate (RSE%) ([2]; covariate coefficient of fed state on ka1): −2.04 (8) | Food_ka2, final model estimate (RSE%) ([2]; covariate coefficient of fed state on ka2): −1.08 (19.9) | reduction of ka1 by food ([2]; fed vs fasted, final model): 87% | reduction of ka2 by food ([2]; fed vs fasted, final model): 66% | ka1, final model estimate (RSE%) ([2]; first-order absorption rate constant of first depot, fasted state): 4.02 (11.4) h^−1 | ka2, final model estimate (RSE%) ([2]; first-order absorption rate constant of second depot, fasted state): 4.34 (15.6) h^−1 | F1, final model estimate (RSE%) ([2]; fraction of absorbed febuxostat from first depot): 0.51 (3.7) | Q/F, final model estimate (RSE%) ([2]; in vivo): 1.93 (4.25) L∙h^−1 | Tlag1, final model estimate (RSE%) ([2]; lag time of first depot, fasted state): 0.22 (8.93) h | Tlag2, final model estimate (RSE%) ([2]; lag time of second depot): 0.92 (7.63) h | predicted fed/fasted ratio of AUC ([3]; simulated): 1.02 | predicted fed/fasted ratio of Cmax ([3]; simulated): 0.68 | predicted fed/fasted ratio of Tmax ([3]; simulated): 1.53 | ratio of mean predicted and observed AUC [3, 10]: 0.92 | ratio of mean predicted and observed Cmax [3, 10]: 0.81 | ratio of mean predicted and observed Tmax [3, 10]: 1.41 | ratio (predicted/observed) of AUC ([3]; fed state): 1.13 | ratio (predicted/observed) of Cmax ([3]; fed state): 0.92 | ratio (predicted/observed) of Tmax ([3]; fed state): 1.13 | fed/fasted ratio of observed mean AUC [4]: 0.83 | fed/fasted ratio of observed mean Cmax [4]: 0.60 | fed/fasted ratio of observed mean Tmax [4]: 1.87 | decrease of bioavailability applied for Caucasian subjects [5]: 46% | extent of metabolism by glucuronidation [6]: up to 40% | time to reach maximum plasma concentrations (Cmax) ([6]; oral administration, fasting condition): 0.5 ~ 1.5 h | CL/F reported by Rekić et al. [7]: 14.58 L/h | CL/F estimate for healthy Australian subjects [8]: 6.91 L/h | solubility in methanol ([9]; methanol): slightly soluble | solubility in water ([9]; water): practically insoluble

From publication PMC11348603 (BMC Pharmacology & Toxicology, 2024)
